In ChEMBL document CHEMBL5625195, “Identification of novel tetrahydroquinoxaline derived phenyl ureas as modulators of the hepatitis B virus nucleocapsid assembly” (Eur J Med Chem, 2023) one finds EC50 and CC50 data, which are given here for 27 molecules.

The test system of data set [1] is Hepatitis B virus. The experiment in a line: Antiviral activity against HBV infected in AML12HBV10 cells assessed as reduction viral replication incubated for 48 hrs. The settings on record: AML12HBV10, 48 h. The class given is functional, organism-based. In outline: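 AML12HBV10 cells were seeded at 2 x 10^4 per well without tetracycline. After one day, 2-fold serial dilutions (10 μM to 0.08 μM) were applied for 48 h. Lysates were denatured, neutralized and dot-blotted, then hybridized with a 32P-labelled riboprobe specific for HBV minus-strand DNA and read by phosphorimager. EC50 was the concentration reducing HBV DNA by 50%.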

The nature of data set [2]: Cytotoxicity against mouse AML12 cells assessed as reduction in cell viability incubated for 48 hrs by MTT assay. Type of data set: toxicity, cell-based. Conditions: AML12 cells. Summed up: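 Stable AML12HBV10 hepatocytes (AML12-derived), cultured without tetracycline, were exposed to 2-fold serial dilutions (50 μM to 1.56 μM) for 48 h. Viability was inspected microscopically and quantified by MTT. CC50 was the concentration lowering viability by 50%.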
A general note: Tetrazolium assays rely on reduction of a dye to a coloured formazan, in cell work by metabolically active cells.

Where only a bound is given, the exact number is not on record here.

Turning to `O=C(Nc1cccc(Cl)c1)N1c2ccccc2NCC1CN1CCC(F)(F)CC1` (centres undefined), in data set [1], the half-maximal effective concentration (EC50) (as a rule, the concentration that produces a half-maximal response) was determined as 0.35 µM. Besides, the CC50 – broadly, the concentration that lowers cell viability or growth by half – at 48 h in data set [2] was over 50 µM.
With `CC1CN(C(=O)Nc2ccc(F)c(Cl)c2)c2ccccc2N1` (centres undefined), in data set [1], the EC50 is over 10 µM. The CC50 at 48 h in data set [2] was over 50 µM.
On the same counts, the results for `O=C(Nc1cc(F)c(F)c(F)c1)N1CCN(C(=O)Nc2ccc(F)c(Cl)c2)c2ccccc21` are 0.32 µM and over 20 µM.
The corresponding values for `O=C(Nc1ccc(F)c(Cl)c1)N1CC(CN2CCC(F)(F)CC2)Nc2ccccc21` (centres undefined) are 4.32 µM and over 100 µM.
On the same counts, the results for `O=C(Nc1ccc(F)c(Cl)c1)N1CC(c2ccccc2)Nc2ccccc21` (centres undefined) are 10 µM and over 50 µM.
Regarding `CC1CNc2ccccc2N1C(=O)Nc1ccc(F)c(Cl)c1` (centres undefined), the concentration giving a half-maximal response (EC50) in data set [1] was 3.02 µM. Moreover, in data set [2], the CC50 at 48 h was over 100 µM.
The corresponding values for `O=C(Cc1ccc(F)c(Cl)c1)N1CCNc2ccccc21` are over 10 µM and over 20 µM.
The corresponding values for `O=C(Nc1ccc(F)c(Cl)c1)C1CCNc2ccccc21` (racemic) are over 10 µM and over 100 µM.
On the same counts, the results for `O=C(Nc1ccc(F)c(Cl)c1)N1c2ccccc2NCC1CN1CCC(F)(F)C1` (centres undefined) are 1.7 µM and over 100 µM.
Consider `O=C(Nc1ccc(F)c(Cl)c1)N1c2ccccc2NCC1CN1CCC(F)(F)CC1` (centres undefined), for which the 50% effective concentration (EC50) in data set [1] was found to be 0.28 µM. The 50% cytotoxic concentration (CC50) at 48 h in data set [2] was over 50 µM.
Regarding `O=C(Nc1ccccc1)N1CCN(C(=O)Nc2ccc(F)c(Cl)c2)c2ccccc21`, the EC50 in data set [1] was found to be 7.34 µM. In data set [2], the CC50 at 48 h was over 12.5 µM.
As for `[N-]=[N+]=Nc1ccc(NC(=O)N2CCNc3ccccc32)cc1Cl`, in data set [1], the concentration for a half-maximal effect (EC50) was found to be 1.66 µM. The 50% cytotoxic concentration (CC50) at 48 h in data set [2] is over 100 µM.
On the same counts, the results for `O=C(Nc1ccc(F)c(C(F)(F)F)c1)N1c2ccccc2NCC1CN1CCC(F)(F)CC1` (centres undefined) are 0.34 µM and 31.4 µM.
On the same counts, the results for `O=C(Nc1ccc(F)c(C(F)F)c1)N1CCNc2ccccc21` are 0.19 µM and over 20 µM.
For `O=C(Nc1cc(F)c(F)c(F)c1)N1c2ccccc2NCC1CN1CCC(F)(F)CC1` (centres undefined), the EC50 in data set [1] is 0.29 µM. Also, in data set [2], the CC50 at 48 h is over 50 µM.
The corresponding values for `O=C(Nc1ccc(F)c(Cl)c1)N1CCc2cccnc21` are over 10 µM and over 25 µM.
The corresponding values for `O=C(Nc1ccc(F)c(C(F)(F)F)c1)N1CCNc2ccccc21` are 0.32 µM and over 20 µM.
The corresponding values for `O=C1CN(C(=O)Nc2ccc(F)c(Cl)c2)c2ccccc2N1` are over 10 µM and over 50 µM.
`O=C(Nc1ccc(F)c(Cl)c1)N1CCCc2ccccc21`: the EC50 in data set [1] was 1.55 µM. Further, the CC50 at 48 h in data set [2] is over 100 µM.
On the same counts, the results for `O=C(Nc1ccc(F)c(Cl)c1)N1CCc2ccccc21` are 0.97 µM and over 100 µM.
The corresponding values for `O=C(Nc1ccc(F)c(Cl)c1)N1CCNc2cc(F)c(F)cc21` are 1.78 µM and over 100 µM.
The corresponding values for `O=C(Nc1ccc(F)c(Cl)c1)N1CC(CN2CCC(F)(F)C2)N(C(=O)Nc2ccc(F)c(Cl)c2)c2ccccc21` (centres undefined) are 1.14 µM and over 100 µM.
For `O=C(Nc1ccc(F)c(Cl)c1)N1CC(CN2CCC(F)(F)CC2)N(C(=O)Nc2ccc(F)c(Cl)c2)c2ccccc21` (centres undefined), in data set [1], the EC50 came to 1.61 µM. The CC50 at 48 h in data set [2] is over 100 µM.
The corresponding values for `O=C(Nc1cc(F)c(F)c(F)c1)N1CCNc2ccccc21` are 0.63 µM and over 100 µM.
As for `O=C(Nc1cccnc1)N1CCN(C(=O)Nc2ccc(F)c(Cl)c2)c2ccccc21`, the EC50 in data set [1] was 5.76 µM. The CC50 at 48 h in data set [2] was over 100 µM.
On the same counts, the results for `O=C(Nc1ccc(F)c(Cl)c1)N1CC(CN2CCOCC2)Nc2ccccc21` (centres undefined) are over 10 µM and over 20 µM.
The corresponding values for `O=C(Nc1ccc(F)c(Cl)c1)N1CCN[C@H]2CCCC[C@H]21` (relative stereo) are over 10 µM and over 100 µM.
